Measurements reported in ChEMBL document CHEMBL1122721, “Synthesis and antiarrhythmic activity of new 1-[1-[2-[3-(alkylamino)-2-hydroxypropoxy]phenyl]vinyl]-1 H-imidazoles and related compounds” (J Med Chem, 1984).
“And” between values parts separate entries of the source, which are not always exact repeats. Equal values may be shown once.

Assays:
[1] = system: Mus musculus; assay: Compound was evaluated for ventricular tachycardia activity in perorally administered mice, 30 min before aconitine infusion, at a dose of 10 mg/kg; S=significant antiarrhythmic effect; type: functional, organism-based; parameters: dose 10 mg/kg; conditions: Heart
Procedure, shortened: (§1)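 Aconitine arrhythmia model in pentobarbital-anesthetized male mice (20-35 g). Test compound was given iv 3 min or po 30 min before continuous tail-vein infusion of aconitine (0.685 µg/min). Lead II ECG recorded; onset times of ventricular extrasystole (VES) and ventricular tachycardia (VT) were measured.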

[2] = system: Canis familiaris; assay: Effect on ischemic arrhythmias was studied in dogs. 3 mg/kg was injected intravenously and percent sinus beats after compound administration, was reported.; type: functional, Canis lupus familiaris; conditions: route intravenous
Procedure, shortened: (§2)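 Conscious dogs with ischemic ventricular arrhythmias persisting for 24 h after a glass bead was inserted into a coronary artery. Compound was given iv or orally. Lead II ECG recorded continuously by telemetry. Percent sinus beats taken before and after dosing, plus duration of effect (min).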

[3] = target: Adrenergic receptor beta (Cavia porcellus); assay: Beta adrenergic receptor blocking activity measured by the chronotropic effect was determined 1 hr after pretreatment of the right atria in guinea pig
[4] = Lethal dose in mice (LD50) (following i.v. dosing); conditions: mouse, in vivo, iv
[5] = system: Mus musculus; assay: Compound was evaluated for ventricular extrasystole activity, 3 min before aconitine infusion, at a dose of 3 mg/kg, intravenously administered in mice; S=significant antiarrhythmic effect; type: functional, organism-based; parameters: dose 3 mg/kg; conditions: Heart; procedure, shortened: as §1
[6] = system: Mus musculus; assay: Compound was evaluated for ventricular extrasystole, 30 min before aconitine infusion, at a dose of 10 mg/kg, perorally administered in mice; S=significant antiarrhythmic effect; type: functional, organism-based; parameters: dose 10 mg/kg; conditions: Heart; procedure, shortened: as §1
[7] = system: Mus musculus; assay: Compound was evaluated for ventricular tachycardia activity in intravenously administered mice, 3 min before aconitine infusion, at a dose of 3 mg/kg; S=significant antiarrhythmic effect; type: functional, organism-based; parameters: dose 3 mg/kg; conditions: Heart; procedure, shortened: as §1
[8] = organism: Canis familiaris; assay: Duration of ischemic arrhythmias in dogs determined in minutes.
[9] = system: Canis familiaris; assay: Effect on ischemic arrhythmias was studied in dogs. 3 mg/kg was injected intravenously and percent sinus beats before compound administration, was reported.; type: functional, Canis lupus familiaris; conditions: route intravenous; procedure, shortened: as §2
[10] = organism: Cavia porcellus; assay: Maximal follow rate showing the contractile frequencies of atria to electrical stimulation 10 min after incubation with right atria of guinea pig.; type: functional
Procedure, shortened: (§3)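 Isolated right atria driven by electrical stimulation (Dawes' method). Maximal follow rate, the highest contractile frequency the atria follow, measured as an index of refractory period 10 min after incubation with compound.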

[11] = target: Adrenergic receptor beta (Cavia porcellus); assay: Beta adrenergic receptor blocking activity measured by the inotropic effect was determined 1 hr after pretreament of the right atria in guinea pig
[12] = system: Mus musculus; assay: Compound was evaluated for ventricular extrasystole activity, 3 min before aconitine infusion, at a dose of 1 mg/kg, intravenously administered in mice; S=significant antiarrhythmic effect; type: functional, organism-based; parameters: dose 1 mg/kg; conditions: Heart; procedure, shortened: as §1
[13] = system: Canis familiaris; assay: Effect on ischemic arrhythmias was studied in dogs, by glass bead method. 10 mg/kg was administered perorally and percent sinus beats before compound administration, was reported.; type: functional, Canis lupus familiaris; conditions: route oral; procedure, shortened: as §2
[14] = system: Canis familiaris; assay: Effect on ischemic arrhythmias was studied in dogs, by glass bead method. 10 mg/kg was administered perorally and percent sinus beats after compound administration, was reported.; type: functional, Canis lupus familiaris; conditions: route oral; procedure, shortened: as §2
[15] = system: Mus musculus; assay: Compound was evaluated for ventricular tachycardia activity in intravenously administered mice, 3 min before aconitine infusion, at a dose of 1 mg/kg; S=significant antiarrhythmic effect; type: functional, organism-based; parameters: dose 1 mg/kg; conditions: Heart; procedure, shortened: as §1
[16] = system: Mus musculus; assay: Compound was evaluated for ventricular extrasystole activity, 3 min before aconitine infusion, at a dose of 10 mg/kg, intravenously administered in mice; S=significant antiarrhythmic effect; type: functional, organism-based; parameters: dose 10 mg/kg; conditions: Heart; procedure, shortened: as §1
[17] = organism: Cavia porcellus; assay: Effect on maximal follow rate showing the contractile frequencies of atria to electrical stimulation 10 min after incubating compound with right atria of guinea pig; type: functional; procedure, shortened: as §3
[18] = system: Mus musculus; assay: Compound was evaluated for ventricular tachycardia activity in perorally administered mice, 30 min before aconitine infusion, at a dose of 30 mg/kg; S=significant antiarrhythmic effect; type: functional, organism-based; parameters: dose 30 mg/kg; conditions: Heart; procedure, shortened: as §1
[19] = system: Mus musculus; assay: Compound was evaluated for ventricular extrasystole, 30 min before aconitine infusion, at a dose of 30 mg/kg, perorally administered in mice; S=significant antiarrhythmic effect; type: functional, organism-based; parameters: dose 30 mg/kg; conditions: Heart; procedure, shortened: as §1
[20] = system: Mus musculus; assay: Compound was evaluated for ventricular extrasystole, 3 min before aconitine infusion, at a dose of 3 mg/kg, intravenously administered in mice; S=significant antiarrhythmic effect; conditions: Heart
[21] = system: Canis familiaris; assay: Effect on ischemic arrhythmias was studied in dogs, by glass bead method. 60 mg/kg was administered perorally and percent sinus beats before compound administration, was reported.; type: functional, Canis lupus familiaris; conditions: route oral; procedure, shortened: as §2
[22] = system: Canis familiaris; assay: Effect on ischemic arrhythmias was studied in dogs. 10 mg/kg was injected intravenously and percent sinus beats after compound administration, was reported.; type: functional, Canis lupus familiaris; conditions: route intravenous; procedure, shortened: as §2
[23] = system: Canis familiaris; assay: Effect on ischemic arrhythmias was studied in dogs. 10 mg/kg was injected intravenously and percent sinus beats before compound administration, was reported.; type: functional, Canis lupus familiaris; conditions: route intravenous; procedure, shortened: as §2
[24] = system: Canis familiaris; assay: Effect on ischemic arrhythmias was studied in dogs, by glass bead method. 60 mg/kg was administered perorally and percent sinus beats after compound administration, was reported.; type: functional, Canis lupus familiaris; conditions: route oral
Procedure, shortened: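 Conscious dogs; ventricular arrhythmias induced by inserting a glass bead into a coronary artery, with marked arrhythmias persisting for 24 h. Compound given orally. Lead II ECG recorded continuously by telemetry. Percent sinus beats measured before and after dosing, and duration of effect in min recorded.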

[25] = system: Mus musculus; assay: Compound was evaluated for ventricular tachycardia activity in intravenously administered mice, 3 min before aconitine infusion, at a dose of 10 mg/kg; S=significant antiarrhythmic effect; type: functional, organism-based; parameters: dose 10 mg/kg; conditions: Heart; procedure, shortened: as §1
[26] = system: Mus musculus; assay: Compound was evaluated for ventricular extrasystole activity, 3 min before aconitine infusion, at a dose of 30 mg/kg, intravenously administered in mice; S=significant antiarrhythmic effect; type: functional, organism-based; parameters: dose 30 mg/kg; conditions: Heart; procedure, shortened: as §1
[27] = system: Mus musculus; assay: Compound was evaluated for ventricular extrasystole activity, 30 min before aconitine infusion, at a dose of 10 mg/kg, perorally administered in mice; S=significant antiarrhythmic effect; conditions: Heart

Compound	Activity [1]	Sinus beats [2] [%]	pA2 [3]	LD50 [4] [mg/kg]	Activity [7]	Sinus beats [9] [%]	Decrease [10] [%]	pA2 [11]	Activity [16]	Activity [18]	Activity [19]	further results
C=C(c1c(C)ccc(Cl)c1OCC(O)CNC(C)(C)C)n1ccnc1 (centres undefined)	Anti-arrhythmic	59.1	5.04	29.5	Anti-arrhythmic	11.7	49.8	5.77	–	–	–	Activity [5]: Anti-arrhythmic; Activity [6]: Anti-arrhythmic; Duration [8]: 30 min
C=C(c1c(Cl)ccc(Cl)c1OCC(O)CNCC(C)C)n1ccnc1 (centres undefined)	Anti-arrhythmic	94.5	4.89	–	–	6.5	34.9	5.81	–	–	–	Activity [12]: Anti-arrhythmic; Sinus beats [13]: 9.9%; Activity [6]: Anti-arrhythmic; Sinus beats [14]: 44.8%; Activity [15]: Anti-arrhythmic; Duration [8]: 60 min and 180 min
C=C(c1c(Cl)ccc(Cl)c1OC[C@@H](O)CNC(C)C)n1ccnc1.Cl	Anti-arrhythmic	–	5.08	–	Anti-arrhythmic	–	–	5.05	Anti-arrhythmic	–	–	Decrease [17]: 40.3%; Activity [6]: Anti-arrhythmic
C=C(c1c(C)c(C)cc(Cl)c1OCC(O)CNC(C)C)n1ccnc1 (centres undefined)	–	–	5.04	15.5	–	–	29.8	5.96	–	Anti-arrhythmic	Anti-arrhythmic	Activity [12]: Anti-arrhythmic; Activity [15]: Anti-arrhythmic
C=C(c1c(Cl)ccc(Cl)c1OCC(O)CNC(C)C)n1ccnc1 (centres undefined)	Anti-arrhythmic	88.9	4.86	–	Anti-arrhythmic	5.8	45.7	5.29	–	–	–	Activity [20]: Anti-arrhythmic; Sinus beats [13]: 9.3%; Sinus beats [14]: 69.3%
CC(C)N(CCC(C(N)=O)(c1ccccc1)c1ccccn1)C(C)C (centres undefined) [DISOPYRAMIDE]	–	–	–	30	–	–	15.7	–	Anti-arrhythmic	Anti-arrhythmic	Anti-arrhythmic	Sinus beats [21]: 10.1%; Sinus beats [22]: 88.4%; Sinus beats [23]: 22.4%; Sinus beats [24]: 66.2%; Activity [25]: Anti-arrhythmic
C=C(c1c(Cl)ccc(Cl)c1OC[C@H](O)CNC(C)C)n1ccnc1.Cl	Anti-arrhythmic	–	4.46	–	Anti-arrhythmic	–	–	5.19	–	–	–	Decrease [17]: 39.5%; Activity [5]: Anti-arrhythmic
C=C(c1c(C)ccc(Cl)c1OCC(O)CNC(C)C)n1ccnc1 (centres undefined)	–	–	5.67	–	–	–	–	5.55	–	Anti-arrhythmic	–	Activity [26]: Anti-arrhythmic; Activity [15]: Anti-arrhythmic
CC(C)NCC(O)COc1cccc2ccccc12 (centres undefined) [PROPRANOLOL]	–	–	–	–	–	–	–	–	Anti-arrhythmic	–	Anti-arrhythmic	Sinus beats [21]: 12%; Decrease [17]: 33.5%; Sinus beats [24]: 51.6%; Activity [25]: Anti-arrhythmic
C=C[C@H]1CN2CC[C@H]1C[C@@H]2[C@@H](O)c1ccnc2ccc(OC)cc12 [QUINIDINE]	–	–	–	–	–	–	26.4	–	Anti-arrhythmic	Anti-arrhythmic	Anti-arrhythmic	Sinus beats [21]: 4.2%; Sinus beats [22]: 74.1%; Sinus beats [23]: 14.1%; Sinus beats [24]: 58.3%; Activity [25]: Anti-arrhythmic
C=C(c1ccc(Cl)c(Cl)c1OCC(O)CNC(C)C)n1ccnc1 (centres undefined)	–	–	4.52	–	Anti-arrhythmic	–	–	4.9	–	–	–	Activity [20]: Anti-arrhythmic
C=C(c1ccccc1OCC(O)CNC(C)C)n1cncn1 (centres undefined)	–	28.3	6.12	–	Anti-arrhythmic	9.8	–	6.33	–	–	Anti-arrhythmic	Activity [5]: Anti-arrhythmic; Duration [8]: 15 min
C=C(c1cc(Cl)ccc1OCC(O)CNC(C)(C)C)n1cccn1 (centres undefined)	–	14.3	6.9	32.5	Anti-arrhythmic	1.8	45.7	6.99	–	–	–	Activity [27]: Anti-arrhythmic
